From PubChem
An excerpt weighted towards active compounds, which were near 3.8% of everything screened.
KCNK9 block: blocks the human KCNK9 two-pore domain potassium channel. AID 488922. HEK293 KCNK9, FluxOR thallium flux fluorescence; hits give low values. B-score at 10 µM. Q9NPC2. actives 1.2% (n = 310,000);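 active = ratio B-score over 3 SD below the library mean, with starting fluorescence within 5 SD of its mean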;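 note: negative B-score means less thallium flux so channel inhibition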
KCNK3 block: human KCNK3 channel inhibition, primary screen; B-score at 10 µM; actives 0.84% (n = 340,000); CHO-KCNK3 thallium flux, FluxOR fluorescence; hits give low values;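 active = B-score under library mean minus 4 SD, starting fluorescence ratio at most library mean plus 5 SD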;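 note: more negative B-score means stronger inhibition of thallium flux through KCNK3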
KCNQ1 act: human KCNQ1 channel potentiation or activation | P51787 | CHO-K1 KCNQ1, thallium flux FluxOR fluorescence; hits give high values | B-score at 10 µM | actives 0.35% (n = 310,000);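 active = fluorescence ratio B-score, a plate-corrected score, at least three library SD, with initial intensity B-score within 5 SD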
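Medium – assay buffer, equal DMSO in all wells · Material – CHO-K1 cell line with stable KCNQ1 potassium channel expression · Signal – kinetic FluxOR thallium fluorescence, 10-s 1-Hz baseline, 110-s post-stimulus read · Compound – single concentration per compound, DMSO matched to controls · Schedule – 37 °C overnight plating, 90-min dark dye load, 20-min compound pretreatment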
hERG protect: hERG (human) protection from proarrhythmic block | Q12809 | CHO-hERG, FluxOR thallium flux, dofetilide IC70 present | activation (rescue from dofetilide block), less the hit threshold, % at 10 µM | actives 0.51% (n = 310,000);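 active = activation above the mean of controls blocked by dofetilide plus 5 SD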;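 note: thallium influx through hERG after potassium depolarization seen as dye fluorescence rise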
Kir21 block: inhibitors of mouse Kir2.1 inward-rectifier potassium channel; P35561; B-score at 10 µM; HEK293-Kir2.1, FluxOR thallium flux fluorescence; hits give low values; actives 0.85% (n = 310,000);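 active = fluorescence ratio B-score at or below minus 3 SD of library scores, with starting-brightness B-score within 2 SD, cut at about -4.2 in these data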;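 note: channel flux triggered by added potassium and thallium sulfate stimulus; B-score of peak minus minimum fluorescence over baseline after thallium stimulus; more negative B-score means stronger Kir2.1 block with less thallium influx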
KCNQ1 inh: blocks the human KCNQ1 potassium channel | P51787 | CHO-K1 KCNQ1, FluxOR thallium flux fluorescence; hits give high values | B-score at 10 µM | actives 1.3% (n = 310,000) | AID 2642;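 active = compounds whose thallium flux B-score, printed positive for inhibition, exceeds three library SD while starting fluorescence stays within three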;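 note: channel opened by potassium depolarization with thallium stimulus after 20 min compound exposure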
The depositor's hits bear a star; i = inactive; / = no result shown.

SMILES	KCNK9 block	KCNK3 block	KCNQ1 act	hERG protect	Kir21 block	KCNQ1 inh
O=C(Nc1ccc(OCC(=O)N2CCOCC2)cc1)c1ccccc1F	i	i	i	-5	-1.5	i
CCOc1ccc(C(=O)Nc2ccc(NC(=S)NC(=O)CC)cc2)cc1Cl	i	i	i	-12	-1.8	i
O=[N+]([O-])c1ccc(S(=O)(=O)c2ccccc2)nc1	i	i	i	-23	-8.1*	i
COc1ccccc1NC(=O)CN1C(=O)NC2(CCCc3ccccc32)C1=O (stereo not drawn)	/	i	/	/	/	/
CC(C)CNC(=O)c1ccccc1NC(=O)c1ccc(CSc2ccccc2)cc1	i	i	i	-17	-0.07	7*
CC1Cc2ccccc2N1C(=S)NC(=O)C1(C)CC1(Cl)Cl (stereo not drawn)	i	i	37*	28*	-1.7	i
COc1ccc(NC(=O)CSc2nnc(COc3ccccc3)n2Cc2ccco2)cc1OC	i	i	i	5.1*	2.1	i
CC1CN(/C=C/C=O)C(C)CC1OC(=O)c1ccccc1 (stereo not drawn)	i	i	i	-7	0.01	i
CCOC(=O)c1c(NC(=O)C2c3ccccc3Oc3ccccc32)sc(C(C)=O)c1C	-7.4*	i	i	-12	2.3	i
NC1=NC(=O)/C(=C/c2cccc(-c3ccc(S(N)(=O)=O)cc3)c2)S1	i	i	i	-6	0.64	i
CCOC(=O)COc1cc(N2C(=O)CSCC2=O)c(Cl)cc1Cl	i	i	i	2	-1.6	i
O=C(Nc1nncs1)C1COc2ccccc2O1 (stereo not drawn)	i	i	i	-7	0.49	i
NS(=O)(=O)c1ccc(CNC(=O)c2cc(=O)c3ccccc3o2)cc1	i	i	i	-6	-0.48	i
O=C(O)CCCCCn1c(SCC(=O)c2ccc(O)c(O)c2)nc2ccsc2c1=O	i	i	i	-12	0.66	i
COc1ccccc1C(=O)NC(=O)COC(=O)CNC(=O)c1ccc(Cl)cc1Cl	i	i	i	-12	0.65	i
CC(=O)c1ccc(NC(=O)Nc2ccncc2)cc1	i	i	i	4.8*	0.84	i
COc1ccc(-n2nc(C(=O)c3cccs3)cc(-c3nc4ccccc4[nH]3)c2=N)cc1	i	i	i	-11	0.18	i
COc1cccc(C(C(=O)NC(C)(C)C)N(C(=O)CCC(=O)Nc2cc(C)on2)c2ccc3c(c2)OCCO3)c1OC (stereo not drawn)	i	i	i	-6	-0.55	i
Cc1ccc(C)c(CSc2nc3[nH]ncc3c(=O)[nH]2)c1	i	i	i	-6	1.2	i
COc1ccc2nc(N3CCCCC3)c(/C=C3\SC(=S)NC3=O)cc2c1	i	i	i	7.4*	0.99	i
CCCOc1ccc(C(C(=O)OCCN(CC)CC)c2ccccc2)cc1 (stereo not drawn)	i	i	i	-8	-0.79	i
CN(C)S(=O)(=O)c1cccc(NC(=S)Nc2ccc(Cl)cc2Cl)c1	i	i	i	-11	-2.5	i
COc1ccc(NC(=O)CN2CCOCC2)cc1	i	i	i	7.0*	1.8	i
COc1ccccc1C(=O)Nc1ccc2[nH]ncc2c1	i	i	9*	0	0.01	i
Cc1cccc2cc3c(N)c(C(=O)Nc4ccc(N5CCOCC5)cc4)sc3nc12	i	-11*	i	-1	-2.9	i
SMILES	KCNK9 block	KCNK3 block	KCNQ1 act	hERG protect	Kir21 block	KCNQ1 inh
O=C(Nc1ccccc1)Nc1ccc(O)c2ccccc12	i	i	i	-23	-0.08	6*
FC(F)Sc1ccc(NC(=S)NC2CCC(NC(=S)Nc3ccc(SC(F)F)cc3)CC2)cc1 (stereo not drawn)	i	i	i	-5	1.2	i
COc1ccc(/C=N/NC(=O)C(=O)/C=C2\NC3(CCCC3)Cc3ccccc32)cc1	-6.6*	i	i	-6	0.87	i
O=c1c(Br)ccc(Br)cc1Br	/	i	/	/	/	/
C=CCn1c(=S)[nH]c2scc(-c3ccc(C)o3)c2c1=O	i	i	99*	64*	0.81	i
CCn1c(CNC(=O)c2ccc3c(c2)OCO3)nnc1SCC(=O)Nc1cc(C)ccc1OC	i	i	i	-16	-0.44	8*
Cc1ccc(/C=C/C(=O)C2C(=O)c3ccccc3C2=O)cc1	i	i	20*	25*	0.8	i
COc1ccc(C(=O)NC2CCN(CC(=O)NCc3ccccc3F)CC2)cc1	i	i	i	0	0.44	i
N#Cc1c(N)oc(-c2ccc3c(c2)OCO3)c1-c1ccc2c(c1)OCO2	-6.8*	i	i	-11	0.54	i
Cc1cc(Br)ccc1NC(=S)Nc1cccc([N+](=O)[O-])c1	i	i	i	-18	-0.99	10*
Cc1ccc(C(=O)N(C)CC(=O)Nc2ccc(Cl)c(C(F)(F)F)c2)cc1S(=O)(=O)N1CCCCC1	/	-11*	/	/	/	/
COc1ccc(C[C@H]2CN3C(=NC[C@@H]3Cc3ccccc3)N2CCNC(=O)CCC2CCCCC2)cc1	i	i	i	-28	-11*	i
CC(NC(=O)CN(C)Cc1cccc(Cl)c1)c1ccccc1 (stereo not drawn)	i	i	i	-11	-1.9	i
CC(/C=C(\NC(=O)c1ccccc1)C(=O)N=Nc1c(O)[nH]c2ccc(C)cc12)=C\c1ccccc1	i	i	i	-23	0.07	6*
CCOC(=O)c1sc(NC(=O)CSc2nnc(C)s2)c(C(=O)OCC)c1C	-6.8*	i	i	-7	0.24	i
COc1cc(OCc2ccccc2)c(OC)c(OCc2ccccc2)c1	/	i	/	/	/	/
Fc1ccc(Cn2cccc2C2=NC(c3ccccc3)CO2)cc1 (stereo not drawn)	i	i	i	-11	-5.9*	i
COc1ccc(/C=N/n2c(C)cc(C)c(C(N)=O)c2=O)cc1	i	i	i	6.5*	1.9	i
CC1CC(C)CN(S(=O)(=O)c2cccc3cccnc23)C1 (stereo not drawn)	i	i	i	-1	-5.2*	i
CCOc1ccccc1N1CCN(C2=C(NS(=O)(=O)c3cccs3)C(=O)c3ccccc3C2=O)CC1	-6.6*	i	i	-8	1.5	i
Cc1nc(-c2cccnc2)sc1C(=O)N/N=C/c1ccccc1Cl	i	i	i	-9	1.8	i
N#Cc1ccc(NC(=O)Nc2ccc(Oc3ccc(NC(=O)Nc4ccc(C#N)cc4)cc3)cc2)cc1	i	i	i	-15	-0.72	9*
